Active and inactive are the calls of the source. The rule behind the calls is not given here.
How the values were obtained:
[1] = target: T1, Estrogen receptor (Mus musculus) (UniProt O08537+P19785); assay: Antiestrogenic activity in uterotrophic test in mice at 100 ug; format: functional
Outline: (§1)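 Immature female NMRI mice, 20 days old (14.5 ± 1.2 g), randomly grouped 10 per group. Each received a daily sc injection for 3 days of 0.1 mL olive oil solution containing test compound, together with estrone to stimulate uterine growth. Uteri were removed 24 h after the last injection and weighed. Results are reported as % inhibition of the estrone-stimulated uterine weight gain, mean ± SD.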

[2] = target: T1, Estrogen receptor (Mus musculus); assay: Antiestrogenic activity in uterotrophic test in mice at 3.3 ug; format: functional; outline: as §1
[3] = system: Estrogen receptor (Bos taurus); assay: Displacement of [3H]estradiol from calf estrogen receptor
[4] = target: T1, Estrogen receptor (Mus musculus); assay: Inhibitory activity in mouse uterine weight test at 100 ug; format: functional
Outline: (§2)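 Antiuterotrophic (Dorfman) assay in immature 20-day-old female NMRI mice, groups of 10. Uterine growth was stimulated with estrone (0.1 μg) and the test compound was given alongside it, sc daily for 3 days in 0.1 mL olive oil. Uteri were taken 24 h after the last dose. Uterine weight is reported as means ± SD and inhibition as % of the estrone-stimulated response.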

[5] = target: T1, Estrogen receptor (Mus musculus); assay: Antiestrogenic activity in uterotrophic test in mice at 0 ug; format: functional; outline: as §1
[6] = target: T1, Estrogen receptor (Mus musculus); assay: Antiestrogenic activity in uterotrophic test in mice at 1000 ug; format: functional; outline: as §1
[7] = target: T1, Estrogen receptor (Mus musculus); assay: Inhibitory activity in mouse uterine weight test at 0.1 ug; format: functional; outline: as §2
[8] = target: T1, Estrogen receptor (Mus musculus); assay: Inhibitory activity in mouse uterine weight test at 1000 ug; format: functional; outline: as §2
[9] = species on record: Mus musculus; assay: Vaginal cornification test in mice at 0 ug; predominant cellular component leucocytes (diestrus); format: functional, organism-based
Outline: (§3)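 Female NMRI mice (~15 g) were ovariectomized; castration was confirmed at 10 days by leucocyte smears. Mice were primed with estradiol 3-benzoate 0.2 μg, and only responders showing estrus were kept. Groups of three received sc test compound in 0.1 mL olive oil daily for 3 days. Saline vaginal smears were taken 6, 24, 30, 48 and 54 h after the last dose and scored by Allen-Doisy.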

[10] = target: T1, Estrogen receptor (Mus musculus); assay: Antiestrogenic activity in uterotrophic test in mice at 240 ug; format: functional; outline: as §1
[11] = target: T1, Estrogen receptor (Mus musculus); assay: Estrogenic activity in uterotrophic test in mice at 180 ug; format: functional
Outline: (§4)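 Uterine growth stimulation in immature female NMRI mice, 20 days old (14.5 ± 1.2 g), 10 per group. Test compound in 0.1 mL olive oil was given sc daily for 3 days. Uteri were excised 24 h after the final injection and weighed. Effect is reported as mean ± SD.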

[12] = target: T1, Estrogen receptor (Mus musculus); assay: Estrogenic activity in uterotrophic test in mice at 533 ug; format: functional
Outline: (§5)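 Immature (20-day-old) female NMRI mice, 14.5 ± 1.2 g, randomized into groups of 10. Given the test compound sc daily for 3 days in 0.1 mL olive oil. Uteri removed 24 h after the last injection; uterine weight taken as the read-out, means ± SD. Dose in μg.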

[13] = target: T1, Estrogen receptor (Mus musculus); assay: Inhibitory activity in mouse uterine weight test at 27 ug; format: functional; outline: as §2
[14] = target: T1, Estrogen receptor (Mus musculus); assay: Estrogenic activity in uterotrophic test in mice at 60 ug; format: functional; outline: as §5
[15] = target: T1, Estrogen receptor (Mus musculus); assay: Antiestrogenic activity in uterotrophic test in mice at 5 ug; format: functional; outline: as §1
[16] = target: T1, Estrogen receptor (Mus musculus); assay: Estrogenic activity in uterotrophic test in mice at 2 ug; format: functional; outline: as §4
[17] = target: T1, Estrogen receptor (Mus musculus); assay: Inhibitory activity in mouse uterine weight test at 80 ug; format: functional
Outline: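 Immature female NMRI mice, 20 days old (14.5 ± 1.2 g), in random groups of 10. They received sc injections daily for 3 days of 0.1 mL olive oil containing test compound, with estrone 0.1 μg given to stimulate uterine growth. Uteri were removed 24 h after the last injection and weighed (mean ± SD). Result is percent inhibition of the estrone-stimulated uterine weight gain.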

[18] = species on record: Mus musculus; assay: Vaginal cornification test in mice at 5 ug; predominant cellular component leucocytes (diestrus); format: functional, organism-based; outline: as §3
[19] = species on record: Mus musculus; assay: Predominant components of vaginal smear at a compound concentration of 80 ug was determined using vaginal cornification test; leucocytes (</= 50%), nucleated and cornified, nucleated cellscharacteristic of antiestrogens; format: functional, organism-based
[20] = target: T1, Estrogen receptor (Mus musculus); assay: Inhibitory activity in mouse uterine weight test at 240 ug; format: functional; outline: as §2
[21] = target: T1, Estrogen receptor (Mus musculus); assay: Estrogenic activity in uterotrophic test in mice at 0 ug; format: functional; outline: as §4
[22] = target: T1, Estrogen receptor (Mus musculus); assay: Antiestrogenic activity in uterotrophic test in mice at 2.7 ug; format: functional; outline: as §1
[23] = target: T1, Estrogen receptor (Mus musculus); assay: Antiestrogenic activity in uterotrophic test in mice at 27 ug; format: functional; outline: as §1
[24] = species on record: Mus musculus; assay: Predominant components of vaginal smear at a compound concentration of 240 ug was determined using vaginal cornification test; leucocytes (</= 50%), nucleated and cornified, nucleated cellscharacteristic of antiestrogens; format: functional, organism-based
[25] = target: T1, Estrogen receptor (Mus musculus); assay: Inhibitory activity in mouse uterine weight test at 5 ug; format: functional; outline: as §2
[26] = target: T1, Estrogen receptor (Mus musculus); assay: Estrogenic activity in uterotrophic test in mice at 20 ug; format: functional; outline: as §4
[27] = target: T1, Estrogen receptor (Mus musculus); assay: Antiestrogenic activity in uterotrophic test in mice at 80 ug; format: functional; outline: as §1
[28] = target: T1, Estrogen receptor (Mus musculus); assay: Inhibitory activity in mouse uterine weight test at 2.7 ug; format: functional; outline: as §2
[29] = species on record: Mus musculus; assay: Vaginal cornification test in mice at 2.7 ug; predominant cellular component leucocytes (diestrus); format: functional, organism-based
[30] = species on record: Mus musculus; assay: Vaginal cornification test in mice at 27 ug; predominant cellular component leucocytes (diestrus); format: functional, organism-based

T1 sequence (O08537 whole entry, looked up): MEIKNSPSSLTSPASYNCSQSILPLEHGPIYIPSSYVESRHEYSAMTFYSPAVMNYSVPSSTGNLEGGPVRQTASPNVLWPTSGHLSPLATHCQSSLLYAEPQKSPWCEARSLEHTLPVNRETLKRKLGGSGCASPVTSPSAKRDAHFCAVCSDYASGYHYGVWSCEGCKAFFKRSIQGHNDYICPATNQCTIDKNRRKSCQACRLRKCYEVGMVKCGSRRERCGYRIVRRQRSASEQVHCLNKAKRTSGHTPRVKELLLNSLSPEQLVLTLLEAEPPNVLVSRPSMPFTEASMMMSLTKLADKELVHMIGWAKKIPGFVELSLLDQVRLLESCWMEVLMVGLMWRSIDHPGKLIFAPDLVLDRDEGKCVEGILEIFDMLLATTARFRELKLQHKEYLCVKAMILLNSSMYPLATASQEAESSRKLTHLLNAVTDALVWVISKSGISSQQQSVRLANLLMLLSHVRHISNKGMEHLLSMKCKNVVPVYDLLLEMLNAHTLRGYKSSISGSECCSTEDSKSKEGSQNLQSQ
T1 sequence (P19785 whole entry, looked up): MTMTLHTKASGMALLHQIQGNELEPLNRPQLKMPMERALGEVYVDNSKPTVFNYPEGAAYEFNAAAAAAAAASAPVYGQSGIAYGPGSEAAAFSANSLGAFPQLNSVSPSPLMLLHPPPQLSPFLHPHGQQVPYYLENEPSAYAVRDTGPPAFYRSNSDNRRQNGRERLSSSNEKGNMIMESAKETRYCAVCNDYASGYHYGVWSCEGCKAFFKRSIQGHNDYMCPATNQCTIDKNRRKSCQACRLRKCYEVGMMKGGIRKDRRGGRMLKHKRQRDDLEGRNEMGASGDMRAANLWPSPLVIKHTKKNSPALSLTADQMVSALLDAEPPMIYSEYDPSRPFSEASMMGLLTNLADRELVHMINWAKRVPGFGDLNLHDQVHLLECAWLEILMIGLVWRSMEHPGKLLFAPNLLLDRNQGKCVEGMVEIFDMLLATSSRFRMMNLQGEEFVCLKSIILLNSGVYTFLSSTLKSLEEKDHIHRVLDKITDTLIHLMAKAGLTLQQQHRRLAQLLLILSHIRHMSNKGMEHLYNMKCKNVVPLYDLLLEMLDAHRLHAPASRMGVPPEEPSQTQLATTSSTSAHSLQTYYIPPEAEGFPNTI

In the case of CCCCCC(c1cccc(O)c1)C(CCCCC)c1cccc(O)c1 (configuration not stated), the Effect [1] was 34.2, the Effect [2] was 39.5 and the Ka [3] was 3.3e+06 M⁻¹. It also gave an inhibition [4] of 15%, an Effect [5] of 10.5 and an Effect [6] of 34.6. It also gave an inhibition [7] of 5% and an inhibition [8] of 14%.
In the case of CC(C)CC(c1cccc(O)c1)C(CC(C)C)c1cccc(O)c1 (configuration not stated), the Activity [9] was “inactive”, the Effect [10] was 31.7 and the Effect [11] was 32.6. The Effect [12] was 31.3, the inhibition [13] was 22% and the Effect [14] was 19. The Ka [3] was 110000 M⁻¹, the Effect [15] was 34.1 and the Effect [16] was 11.8. For the same compound, the inhibition [17] was 28%, the Activity [18] was “inactive” and the Activity [19] was “Weak activity”. The inhibition [20] was 27%, the Effect [21] was 10 and the Effect [22] was 38.1. For the same compound, the Effect [23] was 33.2, the Activity [24] was “Weak activity” and the Effect [5] was 11.4. The inhibition [25] was 18%, the Effect [26] was 14.5 and the Effect [27] was 31.5. The inhibition [28] was 4%, the Activity [29] was “inactive” and the Activity [30] was “inactive”.

— ChEMBL document CHEMBL1121898, “Potential antiestrogens. Synthesis and evaluation of mammary tumor inhibiting activity of 1,2-dialkyl-1,2-bis(3'-hydroxyphenyl)ethanes” (1981)
